In ChEMBL document CHEMBL5131497, “Design, Synthesis, and Characterization of TNP-2198, a Dual-Targeted Rifamycin-Nitroimidazole Conjugate with Potent Activity against Microaerophilic and Anaerobic Bacterial Pathogens” (J Med Chem, 2022):
Converted amounts (≈) assume the structure as drawn.

Legend:
Clostridioides difficile [1] = test: Antibacterial activity against rifampicin/fluoroquinolone-resistant Clostridioides difficile CB1942 harboring rpoBQ489K/gyrAD71Y/T82A mutant at 1:1 compound to metronidazole molar ratio measured after 3 days in presence of metronidazole; type: functional; settings: CB1942, 72 h, time 3 day
Gardnerella vaginalis [2] = test: Antibacterial activity against Gardnerella vaginalis ATCC 49145; type: functional
Clostridioides difficile [3] = test: Antibacterial activity against rifampicin-resistant Clostridioides difficile harboring rpoBQ489K mutant; type: functional
Clostridioides difficile [4] = test: Antibacterial activity against rifampicin-resistant Clostridioides difficile CB1934 harboring rpoBQ489K mutant at 1:1 compound to metronidazole molar ratio measured after 3 days in presence of metronidazole; type: functional; settings: CB1934, 72 h, time 3 day
Helicobacter pylori [5] = test: Antibacterial activity against Helicobacter pylori clinical isolate USA; type: functional
Clostridioides difficile [6] = test: Antibacterial activity against rifampicin/fluoroquinolone-resistant Clostridioides difficile CB1940 harboring rpoBQ489K/gyrAA118S mutant measured after 3 days; type: functional; settings: CB1940, 72 h, time 3 day
Prevotella disiens [7] = test: Antibacterial activity against Prevotella disiens MMX 3446; type: functional
[8] = tested on: Bacteroides thetaiotaomicron; test: Antibacterial activity against metronidazole-resistant Bacteroides thetaiotaomicron MMX 3409; type: functional
Helicobacter pylori [9] = test: Antibacterial activity against Helicobacter pylori ATCC 700392 at 1:1 compound to metronidazole molar ratio measured after 5 days in presence of metronidazole by agar dilution method; type: functional; settings: ATCC 700392, 120 h, time 5 day
Outline: (§1)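 Agar dilution per CLSI. Wild-type ATCC 700392 (CB1531) and its derivatives carry defined resistance determinants. Drugs, alone or in 1:1 molar mixtures, were diluted 2-fold from 100× stocks into Mueller–Hinton agar with aged (≥2 weeks) sheep blood (5% v/v). MIC read after 5 days at 35 °C under microaerobic conditions from a campylobacter gas-generating system.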

Bifidobacterium longum = test: Antibacterial activity against Bifidobacterium longum ATCC 15707; type: functional
Clostridioides difficile [10] = test: Antibacterial activity against rifampicin/fluoroquinolone-resistant Clostridioides difficile CB1942 harboring rpoBQ489K/gyrAD71Y/T82A mutant measured after 3 days; type: functional; settings: CB1942, 72 h, time 3 day
Gardnerella vaginalis [11] = test: Antibacterial activity against Gardnerella vaginalis ATCC 14018; type: functional
Helicobacter pylori [12] = test: Antibacterial activity against rifampicin-resistant Helicobacter pylori CB1903 harboring rpoBD530V mutant at 1:1 compound to metronidazole molar ratio measured after 5 days in presence of metronidazole by agar dilution method; type: functional; settings: CB1903, 120 h, time 5 day; outline: as §1
Clostridioides difficile [13] = test: Antibacterial activity against rifampicin-resistant Clostridioides difficile CB1934 harboring rpoBQ489K mutant measured after 3 days; type: functional; settings: CB1934, 72 h, time 3 day
Prevotella disiens [14] = test: Antibacterial activity against Prevotella disiens MMX 3457; type: functional
Clostridioides difficile [15] = test: Antibacterial activity against Clostridioides difficile clinical isolate China; type: functional
Helicobacter pylori [16] = test: Antibacterial activity against metronidazole-resistant Helicobacter pylori CB1573 harboring rdxAR16S mutant measured after 5 days by agar dilution method; type: functional; settings: CB1573, 120 h, time 5 day; outline: as §1
Clostridioides difficile [17] = test: Antibacterial activity against fluoroquinolone-resistant Clostridioides difficile CB1939 at 1:1 compound to metronidazole molar ratio measured after 3 days in presence of metronidazole; type: functional; settings: CB1939, 72 h, time 3 day
Helicobacter pylori [18] = test: Antibacterial activity against metronidazole-resistant Helicobacter pylori CB1573 harboring rdxAR16S mutant at 1:1 compound to metronidazole molar ratio measured after 5 days in presence of metronidazole by agar dilution method; type: functional; settings: CB1573, 120 h, time 5 day; outline: as §1
Clostridioides difficile [19] = test: Antibacterial activity against Clostridioides difficile BAA 1382; type: functional
[20] = tested on: Porphyromonas asaccharolytica; test: Antibacterial activity against metronidazole-resistant Prevotella asaccharolytica MMX 3552; type: functional
Helicobacter pylori [21] = test: Antibacterial activity against rifampicin-resistant Helicobacter pylori CB1903 harboring rpoBD530V mutant measured after 5 days by agar dilution method; type: functional; settings: CB1903, 120 h, time 5 day; outline: as §1
Veillonella parvula = test: Antibacterial activity against Veillonella parvula ATCC 17745 MMX 1272; type: functional
Bacteroides uniformis = test: Antibacterial activity against Bacteroides uniformis MMX 1277; type: functional
Peptostreptococcus sp. = test: Antibacterial activity against Peptostreptococcus magnus ATCC 14956; type: functional
Prevotella intermedia = test: Antibacterial activity against Prevotella intermedia ATCC 25611 MMX 3002; type: functional
Clostridioides difficile [22] = test: Antibacterial activity against fluoroquinolone-resistant Clostridioides difficile CB1941 harboring gyrAD71Y/T82A mutant measured after 3 days; type: functional; settings: CB1941, 72 h, time 3 day
Clostridioides difficile [23] = test: Antibacterial activity against fluoroquinolone-resistant Clostridioides difficile CB1941 harboring gyrAD71Y/T82A mutant at 1:1 compound to metronidazole molar ratio measured after 3 days in presence of metronidazole; type: functional; settings: CB1941, 72 h, time 3 day
Fusobacterium nucleatum = test: Antibacterial activity against Fusobacterium nucleatum ATCC 25586; type: functional
Helicobacter pylori [24] = test: Antibacterial activity against Helicobacter pylori clinical isolate China; type: functional
Clostridioides difficile [25] = test: Antibacterial activity against rifampicin/fluoroquinolone-resistant Clostridioides difficile CB1940 harboring rpoBQ489K/gyrAA118S mutant at 1:1 compound to metronidazole molar ratio measured after 3 days in presence of metronidazole; type: functional; settings: CB1940, 72 h, time 3 day
Helicobacter pylori [26] = test: Antibacterial activity against rifampicin-resistant Helicobacter pylori CB1902 harboring rpoBV149F mutant at 1:1 compound to metronidazole molar ratio measured after 5 days in presence of metronidazole by agar dilution method; type: functional; settings: CB1902, 120 h, time 5 day; outline: as §1
Clostridioides difficile [27] = test: Antibacterial activity against Clostridioides difficile ATCC 9689; type: functional
Prevotella bivia = test: Antibacterial activity against Prevotella bivia ATCC 29303/MMX 5718; type: functional
Helicobacter pylori [28] = test: Antibacterial activity against rifampicin-resistant Helicobacter pylori CB1614 harboring rpoBL525I/D530N at 1:1 compound to metronidazole molar ratio measured after 5 days in presence of metronidazole by agar dilution method; type: functional; settings: CB1614, 120 h, time 5 day; outline: as §1
Staphylococcus aureus = test: Antibacterial activity against Staphylococcus aureus ATCC 29213; type: functional
Actinomyces naeslundii = test: Antibacterial activity against Actinomyces naeslundii ATCC 1210; type: functional
Syrian golden hamster = test: Antibacterial activity against Clostridioides difficile UNT-103-1 infected in Syrian hamster assessed as mortality at 20 mg/kg, po administered once a daily for 5 days after 18 hrs post 10 mg/kg clindamycin treatment and measured upto 21 days; type: functional, Mesocricetus auratus; settings: time <= 21 day
Outline: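 Male Golden Syrian hamsters (80-90 g), housed singly, were gavaged with C. difficile UNT103-1 grown in sporulation medium broth and diluted to OD600 1 in prereduced broth. […] From 18 h later, drug or vehicle was given by oral gavage once daily for 5 days. Survival was recorded through day 21.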

Molecule `CO[C@H]1/C=C/O[C@@]2(C)Oc3c(C)c(O)c4c(O)c(c(/C=N/N5CCN(C)CC5)c(O)c4c3C2=O)NC(=O)/C(C)=C\C=C\[C@H](C)[C@H](O)[C@@H](C)[C@@H](O)[C@@H](C)[C@H](OC(C)=O)[C@@H]1C` [RIFAMPIN] has an MIC (Clostridioides difficile [1]) of 2 µg/mL, an MIC (Gardnerella vaginalis [2]) of 0.5 µg/mL (≈ 0.608 µM) and an MIC (Clostridioides difficile [3]) of 0.25 µg/mL (≈ 0.304 µM). It also gave an MIC (Clostridioides difficile [4]) of 2 µg/mL, an MIC (Helicobacter pylori [5]) of at least 0.007 µg/mL and an MIC (Clostridioides difficile [6]) of over 32 µg/mL. The MIC (Prevotella disiens [7]) was 0.12 µg/mL (≈ 0.146 µM), the MIC [8] was 0.5 µg/mL (≈ 0.608 µM) and the MIC (Helicobacter pylori [9]) was 0.5 µg/mL. The MIC (Bifidobacterium longum) was 0.5 µg/mL (≈ 0.608 µM), the MIC (Clostridioides difficile [10]) was over 32 µg/mL and the MIC (Gardnerella vaginalis [11]) was 0.5 µg/mL (≈ 0.608 µM). The MIC (Helicobacter pylori [12]) was 16 µg/mL, the MIC (Clostridioides difficile [13]) was over 32 µg/mL and the MIC (Prevotella disiens [14]) was 0.5 µg/mL (≈ 0.608 µM). The MIC (Clostridioides difficile [15]) was 0.06 µg/mL (≈ 0.0729 µM), the MIC90 (Clostridioides difficile [15]) was at least 128 µg/mL and the MIC (Helicobacter pylori [16]) was 0.5 µg/mL (≈ 0.608 µM). It also gave an MIC (Clostridioides difficile [17]) of at most 0.03 µg/mL, an MIC (Helicobacter pylori [18]) of 0.25 µg/mL and an MIC (Clostridioides difficile [19]) of 0.001 µg/mL (≈ 0.00122 µM). For the same molecule, the MIC [20] was 0.004 µg/mL (≈ 0.00486 µM), the MIC (Helicobacter pylori [21]) was over 32 µg/mL and the MIC (Veillonella parvula) was 4 µg/mL (≈ 4.86 µM). The MIC (Bacteroides uniformis) was 0.5 µg/mL (≈ 0.608 µM), the MIC (Peptostreptococcus sp.) was 1 µg/mL (≈ 1.22 µM) and the MIC (Prevotella intermedia) was 0.12 µg/mL (≈ 0.146 µM). The MIC (Clostridioides difficile [22]) was at most 0.03 µg/mL, the MIC (Clostridioides difficile [23]) was at most 0.03 µg/mL and the MIC (Fusobacterium nucleatum) was 0.5 µg/mL (≈ 0.608 µM). For the same molecule, the MIC (Helicobacter pylori [24]) was at most 0.06 µg/mL, the MIC90 (Helicobacter pylori [24]) was 0.5 µg/mL (≈ 0.608 µM) and the MIC (Clostridioides difficile [25]) was 2 µg/mL. The MIC (Helicobacter pylori [26]) was 8 µg/mL, the MIC (Clostridioides difficile [27]) was 0.001 µg/mL (≈ 0.00122 µM) and the MIC (Prevotella bivia) was 0.5 µg/mL (≈ 0.608 µM). For the same molecule, the MIC (Helicobacter pylori [28]) was 8 µg/mL, the MIC (Staphylococcus aureus) was 0.008 µg/mL (≈ 0.00972 µM) and the MIC (Actinomyces naeslundii) was 0.03 µg/mL (≈ 0.0365 µM).
`CN[C@H](CC(C)C)C(=O)N[C@H]1C(=O)N[C@@H](CC(N)=O)C(=O)N[C@H]2C(=O)N[C@H]3C(=O)N[C@H](C(=O)N[C@H](C(=O)O)c4cc(O)cc(O)c4-c4cc3ccc4O)[C@H](O)c3ccc(c(Cl)c3)Oc3cc2cc(c3O[C@@H]2O[C@H](CO)[C@@H](O)[C@H](O)[C@H]2O[C@H]2C[C@](C)(N)[C@H](O)[C@H](C)O2)Oc2ccc(cc2Cl)[C@H]1O` [VANCOMYCIN] was tested, and the Activity (Syrian golden hamster) was 80%.
